From PubChem BioAssay
TRPC4 agonist – activators of mouse TRPC4 channel | B-score at 10 µM | 310,000 compounds, 0.49% hits | HEK293 TRPC4beta/mu-opioid, Fluo4 calcium fluorescence; stronger effect = higher value | Q9QUQ5;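 active means B-score above 5 SD of library B-scores, and initial fluorescence ratio not above library mean plus 5 SD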;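 further: positive B-score marks a calcium rise read as TRPC4 activation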
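Material: HEK293 stable line with TRPC4beta plus mu-opioid receptor; technique: Fluo4 calcium-sensitive dye fluorescence, kinetic, 1 Hz baseline; timing: Fluo4 dye loading 45 min at room temperature, 110 s recording; controls: assay buffer as low control, maximal DAMGO as high control; read-out: integrated baseline-normalised fluorescence ratio, converted to per-well B score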
TRPC4 block – blocks the mouse TRPC4 cation channel; Q9QUQ5; AID 2247; 300,000 compounds, 0.39% hits; B-score at 10 µM; HEK293 TRPC4beta/mu-opioid, DAMGO-evoked Fluo4 calcium flux; stronger effect = lower value;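 active means B-score over 3 SD under the library average, no early fluorescence shift, positive overall ratio signal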
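Assay system: TRPC4beta/mu-opioid receptor HEK293 cell line; compound dosing: single concentration per test compound; detection: Fluo4 Ca2+ flux fluorescence; evaluation: per-well B score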
TRPC6 act – activators of mouse TRPC6 channel; HEK293-TRPC6 membrane potential dye fluorescence; stronger effect = higher value; B-score at 10 µM; 310,000 compounds, 0.13% hits; AID 2550;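 active means B-score of the integrated fluorescence ratio above library mean plus 3 SD, and starting fluorescence ratio within library mean plus 5 SD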;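 further: higher score means more depolarization so channel activation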
Target sequence (Q61143 whole entry, looked up): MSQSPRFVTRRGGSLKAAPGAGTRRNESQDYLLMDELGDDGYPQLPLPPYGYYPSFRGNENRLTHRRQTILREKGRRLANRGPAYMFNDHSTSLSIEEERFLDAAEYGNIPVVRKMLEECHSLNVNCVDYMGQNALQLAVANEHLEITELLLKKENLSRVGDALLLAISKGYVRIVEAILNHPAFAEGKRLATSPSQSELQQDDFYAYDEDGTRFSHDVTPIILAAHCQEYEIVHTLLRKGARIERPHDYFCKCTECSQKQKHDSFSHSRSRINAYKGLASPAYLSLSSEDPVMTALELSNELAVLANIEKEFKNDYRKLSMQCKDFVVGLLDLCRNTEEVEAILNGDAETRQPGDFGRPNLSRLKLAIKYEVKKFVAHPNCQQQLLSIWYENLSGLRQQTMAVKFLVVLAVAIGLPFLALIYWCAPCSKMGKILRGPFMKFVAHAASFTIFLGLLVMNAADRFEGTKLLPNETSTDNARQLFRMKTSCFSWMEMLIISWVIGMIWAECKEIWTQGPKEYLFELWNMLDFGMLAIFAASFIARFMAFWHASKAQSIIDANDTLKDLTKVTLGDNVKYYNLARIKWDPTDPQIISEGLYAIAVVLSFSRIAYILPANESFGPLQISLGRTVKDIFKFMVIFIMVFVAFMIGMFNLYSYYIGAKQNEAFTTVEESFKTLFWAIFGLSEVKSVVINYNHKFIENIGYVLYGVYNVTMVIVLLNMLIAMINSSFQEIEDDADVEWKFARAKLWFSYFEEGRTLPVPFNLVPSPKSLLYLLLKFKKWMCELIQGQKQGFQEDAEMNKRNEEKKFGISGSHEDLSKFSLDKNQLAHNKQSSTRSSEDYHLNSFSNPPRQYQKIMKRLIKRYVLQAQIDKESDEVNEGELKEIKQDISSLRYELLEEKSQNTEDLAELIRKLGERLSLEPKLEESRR
TRPC4 PAM – allosteric potentiators of mouse TRPC4 channel. Q9QUQ5. HEK293 TRPC4beta/mu-opioid, DAMGO EC20, Fluo-4 Ca2+ flux; stronger effect = higher value. B-score at 10 µM. 310,000 compounds, 0.42% hits. AID 2227;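 active means B-score of calcium response area above 5 SD of library B-scores, with initial fluorescence ratio within 5 SD of library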;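 further: B-score of integrated fluorescence ratio over time as area under calcium response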
TRPC6 inh – inhibitors of mouse TRPC6 channel; Q61143; HEK293-TRPC6, membrane potential dye, ACh-evoked depolarization; stronger effect = lower value; B-score at 10 µM; 310,000 compounds, 1.1% hits;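 active means B-score under library mean minus 3 SD, initial fluorescence not abnormally high, positive integrated signal ratio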;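 further: B-score derived from integrated fluorescence ratio over the kinetic read; more negative B-score means stronger inhibition of depolarization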
Starred values were filed as active, the others as inactive. Only some compounds are listed: those with a hit (about 2.3% of all), similar ones and a draw of the others.

CCc1ccc(NC(=O)CN(C(=O)N2CCN(CC)CC2)S(=O)(=O)c2ccc(C)cc2)cc1 was read as TRPC4 agonist inactive, TRPC4 block inactive, TRPC6 act inactive, TRPC4 PAM inactive and TRPC6 inh inactive.
CCC(C)NC(C(=O)Nc1ccc(Cl)c([N+](=O)[O-])c1)c1ccccc1 (stereo unspecified) was read as TRPC4 agonist inactive, TRPC4 block -7*, TRPC6 act inactive, TRPC4 PAM inactive and TRPC6 inh inactive.
Screening COc1ccc(N(C(C)=O)S(=O)(=O)c2cccc3cccnc23)cc1 returned TRPC4 agonist inactive, TRPC4 block inactive, TRPC6 act inactive, TRPC4 PAM inactive and TRPC6 inh inactive.
`O=C(Nc1cccc(F)c1)c1ccc(S(=O)(=O)N2CCCCC2)cc1` gave TRPC4 agonist inactive, TRPC4 block inactive, TRPC6 act inactive, TRPC4 PAM inactive and TRPC6 inh inactive.
Screening CCSc1ncccc1-c1nc2ccccc2[nH]1 returned TRPC4 agonist inactive, TRPC4 block -7*, TRPC6 act inactive, TRPC4 PAM inactive and TRPC6 inh inactive.
CC(C)Cn1c(CN(C)Cc2ccccc2)nc2c1c(=O)n(C)c(=O)n2C was read as TRPC4 agonist inactive, TRPC4 block inactive, TRPC6 act inactive, TRPC4 PAM inactive and TRPC6 inh inactive.
`COC(=O)c1ccccc1NC(=O)CCC(=O)N1CC(C)Oc2ccc(C)cc21` (stereo unspecified) gave TRPC4 agonist inactive, TRPC4 block -8*, TRPC6 act inactive, TRPC4 PAM inactive and TRPC6 inh inactive.
For CN(CCO)c1cc(NCCCN2CCC(Cc3ccccc3)CC2)c2nonc2c1[N+](=O)[O-] the results were TRPC4 agonist inactive, TRPC4 block inactive, TRPC6 act inactive, TRPC4 PAM inactive and TRPC6 inh inactive.
Cc1cccc(Cc2c(C)nc3c(C(=O)NCc4ccco4)cnn3c2C)c1 was read as TRPC4 agonist inactive, TRPC4 block inactive, TRPC6 act inactive, TRPC4 PAM 97* and TRPC6 inh inactive.
CC[C@@H](C)[C@H](CNC)NC[C@@H](Cc1cccc2ccccc12)NCCc1cccc(C(F)(F)F)c1 was read as TRPC4 agonist 97*, TRPC4 block inactive, TRPC6 act inactive, TRPC4 PAM inactive and TRPC6 inh inactive.
Screening Cc1[nH]c2ccccc2c1N=Nc1ccccc1F returned TRPC4 agonist inactive, TRPC4 block -6*, TRPC6 act inactive, TRPC4 PAM inactive and TRPC6 inh inactive.
O=S(=O)(NC1CCCCC1N1CCN(c2ccccc2F)CC1)c1ccc(Cl)cc1 (stereo unspecified) was read as TRPC4 agonist inactive, TRPC4 block inactive, TRPC6 act inactive, TRPC4 PAM 12* and TRPC6 inh inactive.
`CCN1CCCC1CNCc1cccc(OC)c1OCc1ccc(F)cc1` (stereo unspecified) gave TRPC4 agonist 58*, TRPC4 block inactive, TRPC6 act inactive, TRPC4 PAM inactive and TRPC6 inh inactive.
`CCn1cc(C(=O)N2CCCC(CO)(Cc3ccccc3C)C2)cn1` (stereo unspecified) gave TRPC4 agonist inactive, TRPC4 block inactive, TRPC6 act inactive, TRPC4 PAM inactive and TRPC6 inh inactive.
Screening Cc1nc(C(C)N(C)Cc2nc(-c3ccc4c(c3)OCO4)no2)c(C)s1 (stereo unspecified) returned TRPC4 agonist inactive, TRPC4 block inactive, TRPC6 act inactive, TRPC4 PAM inactive and TRPC6 inh inactive.
For CCn1c(C)nc2cc(C(=O)N/N=C/c3cccc(O)c3O)ccc21 the results were TRPC4 agonist inactive, TRPC4 block inactive, TRPC6 act inactive, TRPC4 PAM 77* and TRPC6 inh inactive.
Brc1ccc(OCc2ccccc2)c(CNCC2CCCO2)c1 (stereo unspecified) was read as TRPC4 agonist inactive, TRPC4 block -6*, TRPC6 act inactive, TRPC4 PAM inactive and TRPC6 inh inactive.
Screening CC(C)n1c(NCc2ccccc2O)nc2ccccc21 returned TRPC4 agonist inactive, TRPC4 block -6*, TRPC6 act inactive, TRPC4 PAM inactive and TRPC6 inh inactive.
CCN1CCN(c2ccc(S(=O)(=O)N3CCCCC3)cc2NC(=O)c2cccc(F)c2)CC1 was read as TRPC4 agonist inactive, TRPC4 block inactive, TRPC6 act inactive, TRPC4 PAM 17* and TRPC6 inh inactive.
For CC(=O)Nc1ccc(/C=N/NC(=O)c2cccc(S(=O)(=O)N3CCOCC3)c2)cc1 the results were TRPC4 agonist inactive, TRPC4 block inactive, TRPC6 act inactive, TRPC4 PAM inactive and TRPC6 inh inactive.
`COc1cc(S(=O)(=O)N2CCN(Cc3ccccc3)CC2)ccc1Br` gave TRPC4 agonist inactive, TRPC4 block inactive, TRPC6 act inactive, TRPC4 PAM 10* and TRPC6 inh inactive.
`Cc1cc(=O)n2[nH]c(N)c(N=Nc3ccccc3)c2n1` gave TRPC4 agonist inactive, TRPC4 block inactive, TRPC6 act inactive, TRPC4 PAM inactive and TRPC6 inh inactive.
Screening CCc1ccc2[nH]c(=O)c(C3C(C#N)=C(N)Oc4c3ccc3cccnc43)cc2c1 (stereo unspecified) returned TRPC4 agonist inactive, TRPC4 block inactive, TRPC6 act inactive, TRPC4 PAM inactive and TRPC6 inh -5.9*.
CSCC(C)N1CCC(Oc2cccc(C(=O)NCc3ccccn3)c2)CC1 (stereo unspecified) was read as TRPC4 agonist inactive, TRPC4 block inactive, TRPC6 act inactive, TRPC4 PAM inactive and TRPC6 inh -5.7*.
Screening COc1ccc(N(C(=O)c2snc(C(N)=O)c2N)C(C(=O)NC2CCCC2)c2ccc(F)cc2)c(OC)c1 (stereo unspecified) returned TRPC4 agonist inactive, TRPC4 block inactive, TRPC6 act inactive, TRPC4 PAM inactive and TRPC6 inh inactive.
CC(C)(C)c1ccccc1NC(=O)NC1CCN(Cc2c(F)cccc2Cl)CC1 was read as TRPC4 agonist 116*, TRPC4 block inactive, TRPC6 act inactive, TRPC4 PAM inactive and TRPC6 inh inactive.
For Cc1ccc2[nH]c3c(=O)n(CCc4cnc[nH]4)cnc3c2c1 the results were TRPC4 agonist 211*, TRPC4 block inactive, TRPC6 act inactive, TRPC4 PAM inactive and TRPC6 inh inactive.
CCCN(CCC)CCCNC(=O)c1ccc(CS(=O)(=O)c2c(Cl)cccc2Cl)o1 was read as TRPC4 agonist 79*, TRPC4 block inactive, TRPC6 act inactive, TRPC4 PAM inactive and TRPC6 inh inactive.
